Measured values published in ChEMBL document CHEMBL1134528, “Heterocycle-containing retinoids. Discovery of a novel isoxazole arotinoid possessing potent apoptotic activity in multidrug and drug-induced apoptosis-resistant cells” (J Med Chem, 2001).
pIC50: −log10 of the molar value.

Tests used:
[1] = test system: HL-60; assay: In vitro apoptotic activity in HL60 cells; assay type: functional, cell-based; conditions: Homo sapiens
Procedure, shortened: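 HL60 cells (2 × 10^5 per well, RPMI 1640 + 10% FCS) given increasing drug concentrations for 48 h; apoptosis scored morphologically under fluorescence microscopy after acridine orange/ethidium bromide labelling (chromatin condensation, apoptotic bodies), also by propidium iodide hypotonic-citrate flow cytometry as pre-G0G1 events; AC50 = concentration giving apoptosis in 50% of cells.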

[2] = test system: HL-60; assay: In vitro inhibition of HL60 cell proliferation; assay type: functional, cell-based; conditions: Homo sapiens
[3] = test system: HL-60; assay: Effect on monocyte associated antigen CD14 expression in differentiating HL-60 cells; assay type: functional, Homo sapiens
Procedure, shortened: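 HL60 cells (2 × 10^5) exposed to each retinoid for 6 days; differentiation scored by May Grunwald-Giemsa-stained cytospin morphology and two-colour direct immunofluorescence flow cytometry with FITC anti-human CD14 and PE anti-human CD11c mouse monoclonals, isotype antibodies as negative controls; value is % antigen-positive cells. Growth in RPMI 1640, 10% FCS, 37 °C, 5% CO2.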

[4] = test system: SW 962; assay: (§1) Percentage efficacy for Beta RARE transactivation in SW962 cells; assay type: functional, Homo sapiens; set-up: concentration or dose not given beside the values
Procedure, shortened: (§2)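 SW962 vulvar carcinoma cells (L15 medium, 10% FBS with <8 nM vitamin A) stably carrying RARE-tk-CAT reporter with endogenous receptors, treated 24 h in DMSO; CAT measured by ELISA, normalised to protein, triplicates; fold induction vs DMSO control. Efficacy = fold induction at highest concentration (10 µM) divided by that of 10 µM 9-cis-RA, ×100.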

[5] = test system: SW 962; assay: Potency against beta RARE transactivation in SW962 cells; assay type: functional, Homo sapiens
Procedure, shortened: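 Stably transfected SW962 RARE-tk-CAT reporter line treated 24 h with 10^-9 to 10^-5 M compound in DMSO, DMSO vehicle control; CAT protein by ELISA normalised to extract protein, triplicate treatments averaged to give fold RARE induction; EC50, the concentration for half-maximal activation, read from dose–response curves.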

[6] = test system: HL-60; assay: Apoptotic activity in retinoic acid resistant HL60R cells; assay type: functional, cell-based; conditions: Homo sapiens
Procedure, shortened: (§3)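 Cells were exposed to increasing drug concentrations for 48 h. Apoptosis was scored by fluorescence microscopy after acridine orange/ethidium bromide staining, with chromatin condensation and apoptotic bodies marking apoptotic cells and uniform ethidium staining marking necrosis. AC50 is the concentration inducing apoptosis in 50% of cells.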

[7] = test system: HL-60; assay: Inhibition of retinoic acid resistant HL60R cell proliferation; assay type: functional, cell-based; conditions: Homo sapiens
Procedure, shortened: (§4)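 Cells at 2 × 10^5 per well in 1 mL complete medium were exposed to increasing concentrations of each drug for 48 h. Viable cells were counted on a hemocytometer with trypan blue exclusion and expressed as percent of control proliferation. IC50 is the concentration giving 50% growth inhibition.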

[8] = test system: HuT78; assay: Apoptotic activity in retinoic acid resistant HUT78 cell lines; assay type: functional, cell-based; conditions: Homo sapiens; procedure, shortened: as §3
[9] = test system: HuT78; assay: Inhibition of retinoic acid resistant HUT78 cell proliferation; assay type: functional, cell-based; conditions: Homo sapiens; procedure, shortened: as §4
[10] = test system: K562; assay: Apoptotic activity in retinoic acid resistant K562 cells; assay type: functional, cell-based; conditions: Homo sapiens; procedure, shortened: as §3
[11] = test system: K562; assay: Inhibition of retinoic acid resistant K562 cell proliferation; assay type: functional, cell-based; conditions: Homo sapiens; procedure, shortened: as §4
[12] = test system: SW 962; assay: as §1; assay type: functional, Homo sapiens; procedure, shortened: as §2

Compound | pIC50 [2] | AC50 [1] [µM] | Activity [3] [%] | Efficacy [4] [%] | Potency [5] [nM] | also measured
CC1(C)CCC(C)(C)c2cc(C3=NOC(c4ccc(C(=O)O)cc4)C3)ccc21 (configuration not stated) | 4.17 | > 100 | 42.8 | 46.5 | 2860 | –
CC1(C)CCC(C)(C)c2cc(-c3cc(-c4ccc(C(=O)O)cc4)no3)ccc21 | 6.00 | 5 | – | 97.6 | 10000 | AC50 [6]: 4.2 µM; pIC50 [7]: 5.85; AC50 [8]: 1500 nM; pIC50 [9]: 6.10; AC50 [10]: 4.8 µM; pIC50 [11]: 5.64
CC1(C)CCC(C)(C)c2cc(C3CC(c4ccc(C(=O)O)cc4)=NO3)ccc21 (configuration not stated) | 4.12 | > 100 | 32.5 | 26.3 | 961 | –
CC1(C)CCC(C)(C)c2cc(COc3ccc(C(=O)O)cc3)ccc21 | < 4.00 | > 100 | – | – | – | –
CC1(C)CCC(C)(C)c2cc(-c3cc(-c4ccc(C(=O)O)cc4)on3)ccc21 | 4.10 | > 100 | 38.6 | 48 | 129 | –
CC1=C(/C=C/C(C)=C\C=C\C(C)=C\C(=O)O)C(C)(C)CCC1 [ALITRETINOIN] | – | – | – | – | 16.9 | Efficacy [12]: 100%

Further compounds by rising pIC50 [2], results first:

pIC50 [2] | Compound | AC50 [1] [µM] | Activity [3] [%] | Efficacy [4] [%] | Potency [5] [nM] | also measured
4.22 | CC1(C)CCC(C)(C)c2cc(CNc3cccc(C(=O)O)c3)ccc21 | 99 | – | – | – | –
4.24 | CN(Cc1ccc2c(c1)C(C)(C)CCC2(C)C)c1ccc(C(=O)O)cc1 | 95 | – | – | – | –
4.31 | CC1(C)CCC(C)(C)c2cc(CNc3ccccc3C(=O)O)ccc21 | 88 | – | – | – | –
4.40 | CC1(C)CCC(C)(C)c2cc(CNc3ccc(C(=O)O)cc3)ccc21 | 70 | – | 64.5 | 671 | –
4.74 | CC1=C(/C=C/C(C)=C/C=C/C(C)=C/C(=O)O)C(C)(C)CCC1 [TRETINOIN] | > 100 | 0 | – | – | –
